From ChEMBL document CHEMBL3739417, “Synthesis and biological evaluation of novel 4,5-disubstituted 2H-1,2,3-triazoles as cis-constrained analogues of combretastatin A-4” (2015)

Assays:
Assay type in all cases: functional
[1] = Growth inhibition of human PC3 cells after 48 hrs by sulforhodamine B assay; conditions: PC-3, 48 h
In short: (§1)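 NCI-60 panel screen by SRB assay (Rubinstein method). Percentage growth taken from optical density of SRB colour, read before and 48 hrs after exposure to compound or vehicle control. All analogues first screened at 10^-5 M. Analogues giving 60% growth inhibition at that level in at least eight lines then went to a five-concentration dose-response study.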

[2] = system: MCF7; assay: Growth inhibition of human MCF7 cells after 48 hrs by sulforhodamine B assay; conditions: MCF7, 48 h; in short: as §1
[3] = system: 786-0; assay: Growth inhibition of human 786-0 cells after 48 hrs by sulforhodamine B assay; conditions: 786-0, 48 h; in short: as §1
[4] = Growth inhibition of human HOP92 cells after 48 hrs by sulforhodamine B assay; conditions: HOP-92, 48 h; in short: as §1
[5] = system: NCI-H460; assay: Growth inhibition of human NCI-H460 cells after 48 hrs by sulforhodamine B assay; conditions: NCI-H460, 48 h; in short: as §1
[6] = Growth inhibition of human OVCAR3 cells after 48 hrs by sulforhodamine B assay; conditions: OVCAR-3, 48 h
In short: (§2)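 NCI-60 sulforhodamine B screen. Compounds were first tested at a single dose of 10⁻⁵ M; hits, defined as ≥60% growth inhibition in at least eight lines, went on to a five-concentration dose–response. SRB optical density was read before and 48 h after exposure to compound or vehicle. Percentage growth was calculated from OD.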

[7] = system: SR; assay: Growth inhibition of human SR cells after 48 hrs by sulforhodamine B assay; in short: as §1
[8] = system: K562; assay: Growth inhibition of human K562 cells after 48 hrs by sulforhodamine B assay; conditions: K562, 48 h; in short: as §1
[9] = Growth inhibition of human HCC2998 cells after 48 hrs by sulforhodamine B assay; conditions: HCC 2998, 48 h; in short: as §1
[10] = Growth inhibition of human HCT116 cells after 48 hrs by sulforhodamine B assay; conditions: HCT-116, 48 h; in short: as §1
[11] = system: NCI-H23; assay: Growth inhibition of human NCI-H23 cells after 48 hrs by sulforhodamine B assay; conditions: NCI-H23, 48 h; in short: as §1
[12] = Growth inhibition of human SF268 cells after 48 hrs by sulforhodamine B assay; conditions: SF-268, 48 h; in short: as §1
[13] = system: SK-MEL-2; assay: Growth inhibition of human SK-MEL-2 cells after 48 hrs by sulforhodamine B assay; conditions: SK-MEL-2, 48 h; in short: as §1
[14] = Growth inhibition of human HCT15 cells after 48 hrs by sulforhodamine B assay; conditions: HCT-15, 48 h; in short: as §1
[15] = system: SK-MEL-5; assay: Growth inhibition of human SK-MEL-5 cells after 48 hrs by sulforhodamine B assay; conditions: SK-MEL-5, 48 h; in short: as §1
[16] = Growth inhibition of human SF295 cells after 48 hrs by sulforhodamine B assay; conditions: SF-295, 48 h; in short: as §1
[17] = Growth inhibition of human UO31 cells after 48 hrs by sulforhodamine B assay; conditions: UO-31, 48 h; in short: as §1
[18] = system: MDA-MB-468; assay: Growth inhibition of human MDA-MB-468 cells after 48 hrs by sulforhodamine B assay; conditions: MDA-MB-468, 48 h; in short: as §1
[19] = Growth inhibition of human SKOV3 cells after 48 hrs by sulforhodamine B assay; conditions: SK-OV-3, 48 h; in short: as §1
[20] = Growth inhibition of human HOP62 cells after 48 hrs by sulforhodamine B assay; conditions: HOP-62, 48 h; in short: as §1
[21] = system: HT-29; assay: Growth inhibition of human HT-29 cells after 48 hrs by sulforhodamine B assay; conditions: HT-29, 48 h; in short: as §1
[22] = Growth inhibition of human IGROV1 cells after 48 hrs by sulforhodamine B assay; conditions: IGROV-1, 48 h; in short: as §1
[23] = system: ACHN; assay: Growth inhibition of human ACHN cells after 48 hrs by sulforhodamine B assay; in short: as §1
[24] = system: U-251; assay: Growth inhibition of human U251 cells after 48 hrs by sulforhodamine B assay; conditions: U-251, 48 h; in short: as §1
[25] = Growth inhibition of human RPMI8226 cells after 48 hrs by sulforhodamine B assay; conditions: RPMI-8226, 48 h; in short: as §1
[26] = system: MDA-MB-231; assay: Growth inhibition of human MDA-MB-231 cells after 48 hrs by sulforhodamine B assay; conditions: MDA-MB-231, 48 h; in short: as §1
[27] = system: A549; assay: Growth inhibition of human A549/ATCC cells after 48 hrs by sulforhodamine B assay; conditions: A549, 48 h; in short: as §1
[28] = Growth inhibition of human NCI-ADR-RES cells after 48 hrs by sulforhodamine B assay; in short: as §1
[29] = Growth inhibition of human SNB75 cells after 48 hrs by sulforhodamine B assay; conditions: SNB-75, 48 h; in short: as §1
[30] = Growth inhibition of human SW620 cells after 48 hrs by sulforhodamine B assay; conditions: SW-620, 48 h; in short: as §1
[31] = Growth inhibition of human DU145 cells after 48 hrs by sulforhodamine B assay; conditions: DU-145, 48 h; in short: as §1
[32] = system: CAKI-1; assay: Growth inhibition of human CAKI-1 cells after 48 hrs by sulforhodamine B assay; conditions: CAKI-1, 48 h; in short: as §1
[33] = system: A498; assay: Growth inhibition of human A498 cells after 48 hrs by sulforhodamine B assay; conditions: A498, 48 h; in short: as §2
[34] = Growth inhibition of human LOXIMVI cells after 48 hrs by sulforhodamine B assay; conditions: LOX IMVI; in short: as §1
[35] = system: MDA-MB-435; assay: Growth inhibition of human MDA-MB-435 cells after 48 hrs by sulforhodamine B assay; conditions: MDA-MB-435, 48 h; in short: as §2
[36] = system: CCRF-CEM; assay: Growth inhibition of human CCRF-CEM cells after 48 hrs by sulforhodamine B assay; in short: as §1
[37] = system: KM12; assay: Growth inhibition of human KM12 cells after 48 hrs by sulforhodamine B assay; conditions: KM12, 48 h; in short: as §1
[38] = read-out: LD50 (the source's name)

## COc1ccc(-c2nn[nH]c2-c2cc(OC)c(OC)c(OC)c2)cc1
[1]
  GI50: < 0.01 µM
[1]; [38]
  CC50: > 100 µM
[2]
  GI50: < 0.01 µM
[2]; [38]
  CC50: > 100 µM
[3]
  GI50: < 0.01 µM
[3]; read-out: LD50
  LC50 (concentration killing 50% of cells): > 100 µM
[4]
  GI50: < 0.01 µM
[4]; [38]
  CC50: > 100 µM
[5]
  GI50: < 0.01 µM
[5]; [38]
  CC50: > 100 µM
[6]
  GI50: < 0.01 µM
  TGI: < 0.01 µM
[6]; read-out: LD50
  LC50 (concentration giving 50% net cell kill): > 100 µM
[7]
  GI50: < 0.01 µM
[7]; read-out: LD50
  LC50 (concentration giving 50% net cell kill): > 100 µM
[8]
  GI50: < 0.01 µM
[8]; [38]
  CC50: > 100 µM
[9]
  GI50: 0.024 µM
[9]; [38]
  CC50: > 100 µM
[10]
  GI50: < 0.01 µM
[10]; [38]
  CC50: > 100 µM
[11]
  GI50: < 0.01 µM
[11]; read-out: LD50
  LC50 (concentration giving 50% cell kill): > 100 µM
[12]
  GI50: < 0.01 µM
[12]; [38]
  CC50: > 100 µM
[13]
  GI50: < 0.01 µM
[13]; [38]
  CC50: > 100 µM
[14]
  GI50: < 0.01 µM
[14]; [38]
  CC50: > 100 µM
[15]
  GI50: < 0.01 µM
[15]; [38]
  CC50: > 100 µM
[16]
  GI50: < 0.01 µM
[16]; [38]
  CC50: > 100 µM
[17]
  GI50: < 0.01 µM
[17]; read-out: LD50
  LC50 (concentration killing 50% of cells): > 100 µM
[18]
  GI50: < 0.01 µM
[18]; [38]
  CC50: > 100 µM
[19]
  GI50: < 0.01 µM
[19]; read-out: LD50
  LC50 (concentration killing 50% of cells): > 100 µM
[20]
  GI50: < 0.01 µM
[20]; read-out: LD50
  LC50 (concentration killing 50% of cells): > 100 µM
[21]
  GI50: < 0.01 µM
[21]; read-out: LD50
  LC50 (concentration killing 50% of cells): > 100 µM
[22]
  GI50: < 0.01 µM
[22]; [38]
  CC50: > 100 µM
[23]
  GI50: < 0.01 µM
[23]; [38]
  CC50: > 100 µM
[24]
  GI50: < 0.01 µM
[24]; [38]
  CC50: > 100 µM
[25]
  GI50: < 0.01 µM
[25]; [38]
  CC50: > 100 µM
[26]
  GI50: < 0.01 µM
[26]; [38]
  CC50: > 100 µM
[27]
  GI50: < 0.01 µM
[27]; [38]
  CC50: > 100 µM
[28]
  GI50: < 0.01 µM
[28]; [38]
  CC50: > 100 µM
[29]
  GI50: < 0.01 µM
[29]; [38]
  CC50: > 100 µM
[30]
  GI50: < 0.01 µM
  LD50 (concentration killing 50% of cells): > 100 µM
[31]
  GI50: < 0.01 µM
[31]; [38]
  CC50: > 100 µM
[32]
  GI50: < 0.01 µM
[32]; [38]
  CC50: > 100 µM
[33]
  GI50: < 0.01 µM
  TGI: < 0.01 µM
[33]; read-out: LD50
  LC50 (50% net cell kill): > 100 µM
[34]
  GI50: < 0.01 µM
[34]; [38]
  CC50: > 100 µM
[35]
  GI50: < 0.01 µM
  TGI: < 0.01 µM
[35]; read-out: LD50
  LC50 (concentration killing 50% of cells): > 100 µM
[36]
  GI50: < 0.01 µM
[36]; read-out: LD50
  LC50 (concentration killing 50% of cells): > 100 µM
[37]
  GI50: < 0.01 µM
[37]; read-out: LD50
  LC50 (concentration killing 50% of cells): > 100 µM
